In ChEMBL document CHEMBL1134737, “Synthesis and purine receptor affinity of 6-oxopurine nucleosides and nucleotides containing (N)-methanocarba-pseudoribose rings” (Bioorg Med Chem Lett, 2001):
pKi: −log10 of the molar value. The source made the active and inactive calls. No cut-off for these calls is given here.

Columns and labels:
[1] = molecular target: T1, Adenosine receptor A3 (Homo sapiens) (UniProt P0DMS8); assay: Displacement of [125I]AB-MECA from human Adenosine A3 receptor expressed in HEK293 cell membranes at 100 uM
T1 sequence (whole entry): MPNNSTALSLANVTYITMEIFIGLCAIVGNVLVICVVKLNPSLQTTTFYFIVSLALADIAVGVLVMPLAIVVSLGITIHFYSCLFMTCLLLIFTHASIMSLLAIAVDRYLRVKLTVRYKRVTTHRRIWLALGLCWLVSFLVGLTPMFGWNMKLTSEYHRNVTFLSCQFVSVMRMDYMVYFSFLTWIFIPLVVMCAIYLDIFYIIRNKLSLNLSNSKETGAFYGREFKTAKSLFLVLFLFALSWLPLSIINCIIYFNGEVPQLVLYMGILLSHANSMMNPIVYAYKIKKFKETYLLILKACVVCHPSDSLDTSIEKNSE
Outline: (§1)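 Membranes from HEK-293 cells expressing human A3 receptor; specific [125I]AB-MECA binding displaced by test ligands. Reported as Ki ± SEM or as % displacement, n = 3-5.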

[2] = molecular target: T2, Adenosine receptor A1 (Rattus norvegicus) (UniProt P25099); assay: Displacement of [3H]R-PIA from Adenosine A1 receptor in rat brain membrane at 100 uM; assay type: cell membranes
T2 sequence (whole entry): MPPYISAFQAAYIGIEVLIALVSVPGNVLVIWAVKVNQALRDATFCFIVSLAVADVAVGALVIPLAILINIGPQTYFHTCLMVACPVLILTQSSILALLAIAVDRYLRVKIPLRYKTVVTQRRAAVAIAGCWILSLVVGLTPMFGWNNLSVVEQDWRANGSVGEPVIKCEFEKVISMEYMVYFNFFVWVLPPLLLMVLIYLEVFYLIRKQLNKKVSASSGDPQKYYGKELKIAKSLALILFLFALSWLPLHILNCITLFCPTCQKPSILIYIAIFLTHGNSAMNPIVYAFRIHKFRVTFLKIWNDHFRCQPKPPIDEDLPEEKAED

[3] = molecular target: Adenosine receptor A2a (Rattus norvegicus) (UniProt P30543); assay: Displacement of [3H]-CGS- 21680 from A2A receptors in rat striatal membranes at 100 uM; assay type: cell membranes; conditions: Membrane
Sequence of Adenosine receptor A2a (Rattus norvegicus) (P30543 whole entry): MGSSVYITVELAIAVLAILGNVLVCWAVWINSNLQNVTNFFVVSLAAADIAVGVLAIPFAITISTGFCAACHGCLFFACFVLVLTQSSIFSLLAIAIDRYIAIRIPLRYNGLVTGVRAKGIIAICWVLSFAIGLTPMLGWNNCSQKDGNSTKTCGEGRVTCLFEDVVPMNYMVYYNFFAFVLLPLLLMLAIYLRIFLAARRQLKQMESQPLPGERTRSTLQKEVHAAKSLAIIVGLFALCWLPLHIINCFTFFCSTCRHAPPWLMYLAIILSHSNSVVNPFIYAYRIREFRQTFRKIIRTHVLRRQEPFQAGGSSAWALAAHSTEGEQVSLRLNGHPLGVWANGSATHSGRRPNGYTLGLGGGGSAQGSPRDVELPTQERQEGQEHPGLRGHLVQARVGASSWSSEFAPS
Outline: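 Rat striatal membranes as A2A receptor source; displacement of specific [3H]CGS 21680 binding. Reported as Ki ± SEM or as % displacement, n = 3-6.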

HL-60 [4] = assay: Effect on calcium mobilization in HL-60 cells at the dose of 100 uM concentration; Inactive; assay type: functional, cell-based; conditions: Homo sapiens
Adenosine receptor A3 = molecular target: T3, Adenosine receptor A3 (Homo sapiens, UniProt P0DMS8); assay: Displacement of [125I]AB-MECA from human Adenosine A3 receptor expressed in HEK293 cell membranes; outline: as §1
T3 sequence (P0DMS8 whole entry): T1 sequence (whole entry)

HL-60 [5] = assay: Effect on calcium mobilization in HL-60 cells at the dose of 100 uM concentration (1 uM UTP); assay type: functional, Homo sapiens
Adenosine receptor A1 = molecular target: T4, Adenosine receptor A1 (Rattus norvegicus, UniProt P25099); assay: Displacement of [3H]R-PIA binding to Adenosine A1 receptor in rat brain membrane; assay type: cell membranes
T4 sequence (P25099 whole entry): T2 sequence (whole entry)

Row | SMILES | Displacement [2] | Displacement [3] | pKi (Adenosine receptor A3) | other results
1 | CCCCn1c(=O)c2c(ncn2[C@H]2[C@H](O)[C@H](O)[C@]3(OP(=O)(O)OP(=O)(O)OP(=O)(O)O)C[C@H]23)n(CCCC)c1=O | – | – | – | Displacement [1]: < 10%
2 | CNC(=O)[C@@]12C[C@@H]1[C@@H](n1cnc3c(O)ncnc31)[C@H](O)[C@@H]2O | < 10% | < 10% | – | –
3 | OC[C@@]12C[C@@H]1[C@@H](n1cnc3c(O)ncnc31)[C@H](O)[C@@H]2O | < 10% | < 10% | – | –
4 | O=P(O)(O)OC[C@@]12C[C@@H]1[C@@H](n1cnc3c(O)ncnc31)[C@H](O)[C@@H]2O | – | – | – | Activity (HL-60 [4]): inactive
5 | CNC(=O)[C@@]12C[C@@H]1[C@@H](n1cnc3c(=O)[nH]cnc31)[C@H](O)[C@@H]2O | – | – | 4.54 | –
6 | Nc1nc(O)c2ncn([C@H]3[C@H](O)[C@H](O)[C@]4(COP(=O)(O)OP(=O)(O)OP(=O)(O)O)C[C@H]34)c2n1 | – | – | – | Displacement [1]: < 10%; Activity (HL-60 [5]): 53%
7 | O=P(O)(OC[C@@]12C[C@@H]1[C@@H](n1cnc3c(O)ncnc31)[C@H](O)[C@@H]2O)OP(=O)(O)OC[C@@]12C[C@@H]1[C@@H](n1cnc3c(O)ncnc31)[C@H](O)[C@@H]2O | – | – | 4.67 | Activity (HL-60 [4]): inactive
8 | CCCCn1c(=O)c2c(ncn2[C@H]2[C@H](O)[C@H](O)[C@]3(CO)C[C@H]23)n(CCCC)c1=O | – | < 10% | 5.36 | pKi (Adenosine receptor A1): 5.53
9 | Nc1nc(O)c2ncn([C@H]3[C@H](O)[C@H](O)[C@]4(CO)C[C@H]34)c2n1 | < 10% | < 10% | 4.69 | –
10 | CCCCn1c(=O)c2c(ncn2[C@H]2[C@H](O)[C@H](O)[C@]3(C(=O)NC)C[C@H]23)n(CCCC)c1=O | – | < 10% | 5.73 | pKi (Adenosine receptor A1): 4.61
